Source: ChEMBL document CHEMBL3596157, “Heteroaromatic analogs of the resveratrol analog DMU-212 as potent anti-cancer agents” (2015)

Experiments:
Assay type in all cases: functional
[1] = tested on: NCI-H226; assay: Growth inhibition of human NCI-H226 cells after 48 hrs by SRB assay; settings: NCI-H226, 48 h
Summary of the method: (§1)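 NCI-60 panel screen. Cells exposed for 48 h to five concentrations (10−4, 10−5, 10−6, 10−7 and 10−8 M). Sulforhodamine B optical density is read just before compound addition (time zero) and after 48 h, for both treated and vehicle-control wells. Percent growth is calculated against control. GI50 is the concentration giving a 50% reduction in net cell growth relative to cell numbers on day 0.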

[2] = tested on: UACC-257; assay: Growth inhibition of human UACC257 cells after 48 hrs by SRB assay; settings: UACC-257, 48 h
Summary of the method: (§2)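 NCI-60 panel cells; preliminary single-dose screen at 10−5 M, then five-dose testing at 10−4 to 10−8 M (tenfold steps) with 48 h exposure. SRB-stained optical density read before compound addition (time zero), after 48 h with compound, and with vehicle control. Percent growth is calculated against control. GI50 is the concentration giving 50% reduction in net growth relative to day-0 cell number.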

[3] = tested on: OVCAR-4; assay: Growth inhibition of human OVCAR4 cells after 48 hrs by SRB assay; settings: OVCAR-4, 48 h; summary of the method: as §1
[4] = tested on: SK-MEL-28; assay: Growth inhibition of human SK-MEL-28 cells after 48 hrs by SRB assay; settings: SK-MEL-28, 48 h; summary of the method: as §1
[5] = tested on: NCI-H23; assay: Growth inhibition of human NCI-H23 cells after 48 hrs by SRB assay; settings: NCI-H23, 48 h; summary of the method: as §1
[6] = tested on: PC-3; assay: Growth inhibition of human PC3 cells after 48 hrs by SRB assay; settings: PC-3, 48 h; summary of the method: as §1
[7] = tested on: SF-268; assay: Growth inhibition of human SF268 cells after 48 hrs by SRB assay; settings: SF-268, 48 h; summary of the method: as §1
[8] = Growth inhibition of human LOXIMVI cells after 48 hrs by SRB assay; settings: LOX IMVI; summary of the method: as §1
[9] = tested on: MDA-MB-435; assay: Growth inhibition of human MDA-MB-435 cells after 48 hrs by SRB assay; settings: MDA-MB-435, 48 h; summary of the method: as §1
[10] = tested on: OVCAR-3; assay: Growth inhibition of human OVCAR3 cells after 48 hrs by SRB assay; settings: OVCAR-3, 48 h; summary of the method: as §1
[11] = tested on: M14; assay: Growth inhibition of human M14 cells after 48 hrs by SRB assay; settings: M14, 48 h; summary of the method: as §1
[12] = tested on: SW-620; assay: Growth inhibition of human SW620 cells after 48 hrs by SRB assay; settings: SW-620, 48 h; summary of the method: as §2
[13] = tested on: NCI-H322M; assay: Growth inhibition of human NCI-H322M cells after 48 hrs by SRB assay; summary of the method: as §1
[14] = tested on: A498; assay: Growth inhibition of human A498 cells after 48 hrs by SRB assay; settings: A498, 48 h; summary of the method: as §1
[15] = tested on: SK-MEL-2; assay: Growth inhibition of human SK-MEL-2 cells after 48 hrs by SRB assay; settings: SK-MEL-2, 48 h; summary of the method: as §1
[16] = Growth inhibition of human RPMI8226 cells after 48 hrs by SRB assay; settings: RPMI-8226, 48 h; summary of the method: as §1
[17] = tested on: SNB-75; assay: Growth inhibition of human SNB75 cells after 48 hrs by SRB assay; settings: SNB-75, 48 h; summary of the method: as §2
[18] = tested on: UACC-62; assay: Growth inhibition of human UACC62 cells after 48 hrs by SRB assay; settings: UACC-62, 48 h; summary of the method: as §2
[19] = tested on: UO-31; assay: Growth inhibition of human UO31 cells after 48 hrs by SRB assay; settings: UO-31, 48 h; summary of the method: as §2
[20] = tested on: A549; assay: Growth inhibition of human A549/ATCC cells after 48 hrs by SRB assay; settings: A549, 48 h; summary of the method: as §1
[21] = tested on: SK-MEL-5; assay: Growth inhibition of human SK-MEL-5 cells after 48 hrs by SRB assay; settings: SK-MEL-5, 48 h; summary of the method: as §1
[22] = tested on: SR; assay: Growth inhibition of human SR cells after 48 hrs by SRB assay; summary of the method: as §2
[23] = tested on: CCRF-CEM; assay: Growth inhibition of human CCRF-CEM cells after 48 hrs by SRB assay; summary of the method: as §1
[24] = tested on: U-251; assay: Growth inhibition of human U251 cells after 48 hrs by SRB assay; settings: U-251, 48 h; summary of the method: as §2
[25] = Growth inhibition of human MOLT4 cells after 48 hrs by SRB assay; settings: MOLT-4, 48 h; summary of the method: as §1
[26] = tested on: TK-10; assay: Growth inhibition of human TK10 cells after 48 hrs by SRB assay; settings: TK-10, 48 h; summary of the method: as §2
[27] = Growth inhibition of human HCC2998 cells after 48 hrs by SRB assay; settings: HCC 2998, 48 h; summary of the method: as §1
[28] = tested on: HL-60(TB); assay: Growth inhibition of human HL-60(TB) cells after 48 hrs by SRB assay; settings: HL-60, 48 h
Summary of the method: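 NCI-60 panel screen: cells were exposed to test agent at five concentrations (10−4, 10−5, 10−6, 10−7 and 10−8 M) for 48 h. Sulforhodamine B optical density was read at time zero and after exposure to compound or vehicle control, and growth percentage versus control was calculated. GI50 was taken as the concentration giving a 50% reduction in net cell growth relative to day 0 cell numbers.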

[29] = Growth inhibition of human HOP92 cells after 48 hrs by SRB assay; settings: HOP-92, 48 h; summary of the method: as §1
[30] = tested on: MDA-MB-231; assay: Growth inhibition of human MDA-MB-231/ATCC cells after 48 hrs by SRB assay; settings: MDA-MB-231, 48 h; summary of the method: as §1
[31] = Growth inhibition of human SF539 cells after 48 hrs by SRB assay; settings: SF-539, 48 h; summary of the method: as §1
[32] = tested on: MCF7; assay: Growth inhibition of human MCF7 cells after 48 hrs by SRB assay; settings: MCF7, 48 h; summary of the method: as §1
[33] = tested on: HOP-62; assay: Growth inhibition of human HOP62 cells after 48 hrs by SRB assay; settings: HOP-62, 48 h; summary of the method: as §1
[34] = tested on: K562; assay: Growth inhibition of human K562 cells after 48 hrs by SRB assay; settings: K562, 48 h; summary of the method: as §1
[35] = tested on: NCI-H522; assay: Growth inhibition of human NCI-H522 cells after 48 hrs by SRB assay; settings: NCI-H522, 48 h; summary of the method: as §1
[36] = tested on: SK-OV-3; assay: Growth inhibition of human SKOV3 cells after 48 hrs by SRB assay; settings: SK-OV-3, 48 h; summary of the method: as §1
[37] = tested on: IGROV-1; assay: Growth inhibition of human IGROV1 cells after 48 hrs by SRB assay; settings: IGROV-1, 48 h; summary of the method: as §1
[38] = Growth inhibition of human RXF393 cells after 48 hrs by SRB assay; settings: RXF 393, 48 h; summary of the method: as §1
[39] = tested on: HCT-15; assay: Growth inhibition of human HCT15 cells after 48 hrs by SRB assay; settings: HCT-15, 48 h; summary of the method: as §1
[40] = tested on: ACHN; assay: Growth inhibition of human ACHN cells after 48 hrs by SRB assay; summary of the method: as §1
[41] = Growth inhibition of human NCI-ADR-RES cells after 48 hrs by SRB assay; summary of the method: as §1
[42] = tested on: HCT-116; assay: Growth inhibition of human HCT116 cells after 48 hrs by SRB assay; settings: HCT-116, 48 h; summary of the method: as §1
[43] = tested on: MDA-MB-468; assay: Growth inhibition of human MDA-MB-468 cells after 48 hrs by SRB assay; settings: MDA-MB-468, 48 h; summary of the method: as §1
[44] = tested on: OVCAR-5; assay: Growth inhibition of human OVCAR5 cells after 48 hrs by SRB assay; settings: OVCAR-5, 48 h; summary of the method: as §1
[45] = tested on: 786-0; assay: Growth inhibition of human 786-0 cells after 48 hrs by SRB assay; settings: 786-0, 48 h; summary of the method: as §1
[46] = tested on: SN12C; assay: Growth inhibition of human SN12C cells after 48 hrs by SRB assay; summary of the method: as §1
[47] = tested on: KM12; assay: Growth inhibition of human KM12 cells after 48 hrs by SRB assay; settings: KM12, 48 h; summary of the method: as §1
[48] = tested on: T47D; assay: Growth inhibition of human T47D cells after 48 hrs by SRB assay; summary of the method: as §2
[49] = Growth inhibition of human BT549 cells after 48 hrs by SRB assay; settings: BT-549, 48 h; summary of the method: as §1
[50] = Growth inhibition of human Hs578T cells after 48 hrs by SRB assay; settings: Hs-578T; summary of the method: as §1
[51] = tested on: DU-145; assay: Growth inhibition of human DU145 cells after 48 hrs by SRB assay; settings: DU-145, 48 h; summary of the method: as §1
[52] = tested on: HT-29; assay: Growth inhibition of human HT-29 cells after 48 hrs by SRB assay; settings: HT-29, 48 h; summary of the method: as §1
[53] = tested on: CAKI-1; assay: Growth inhibition of human Caki1 cells after 48 hrs by SRB assay; settings: CAKI-1, 48 h; summary of the method: as §1
[54] = tested on: Malme-3M; assay: Growth inhibition of human MALME-3M cells after 48 hrs by SRB assay; summary of the method: as §1
[55] = Growth inhibition of human SF295 cells after 48 hrs by SRB assay; settings: SF-295, 48 h; summary of the method: as §1
[56] = tested on: SNB-19; assay: Growth inhibition of human SNB19 cells after 48 hrs by SRB assay; settings: SNB-19, 48 h; summary of the method: as §1
[57] = tested on: NCI-H460; assay: Growth inhibition of human NCI-H460 cells after 48 hrs by SRB assay; settings: NCI-H460, 48 h; summary of the method: as §1
[58] = tested on: OVCAR-8; assay: Growth inhibition of human OVCAR8 cells after 48 hrs by SRB assay; settings: OVCAR-8, 48 h; summary of the method: as §1
[59] = Growth inhibition of human COLO205 cells after 48 hrs by SRB assay; settings: COLO 205, 48 h; summary of the method: as §1

Structure (SMILES): COc1cc(/C=C/c2cc3ccccc3o2)cc(OC)c1OC
- GI50 [1]: 1.1 µM
- GI50 [2]: 16.4 µM
- GI50 [3]: 1.15 µM
- GI50 [4]: 0.837 µM
- GI50 [5]: 3.09 µM
- GI50 [6]: 0.524 µM
- GI50 [7]: 0.861 µM
- GI50 [8]: 0.895 µM
- GI50 [9]: 0.078 µM
- GI50 [10]: 0.429 µM
- GI50 [11]: 0.479 µM
- GI50 [12]: 0.444 µM
- GI50 [13]: 15.9 µM
- GI50 [14]: 0.408 µM
- GI50 [15]: 0.767 µM
- GI50 [16]: 0.7 µM
- GI50 [17]: 0.475 µM
- GI50 [18]: 0.507 µM
- GI50 [19]: 1.15 µM
- GI50 [20]: 0.615 µM
- GI50 [21]: 0.345 µM
- GI50 [22]: 0.094 µM
- GI50 [23]: 0.425 µM
- GI50 [24]: 0.668 µM
- GI50 [25]: 0.852 µM
- GI50 [26]: 8.46 µM
- GI50 [27]: 0.334 µM
- GI50 [28]: 0.356 µM
- GI50 [29]: 0.17 µM
- GI50 [30]: 1.17 µM
- GI50 [31]: 0.273 µM
- GI50 [32]: 0.373 µM
- GI50 [33]: 0.775 µM
- GI50 [34]: 0.267 µM
- GI50 [35]: 0.436 µM
- GI50 [36]: 0.656 µM
- GI50 [37]: 0.807 µM
- GI50 [38]: 0.329 µM
- GI50 [39]: 0.402 µM
- GI50 [40]: 0.863 µM
- GI50 [41]: 0.511 µM
- GI50 [42]: 0.522 µM
- GI50 [43]: 0.662 µM
- GI50 [44]: 2.94 µM
- GI50 [45]: 0.85 µM
- GI50 [46]: 4.09 µM
- GI50 [47]: 0.508 µM
- GI50 [48]: 0.693 µM
- GI50 [49]: 1.09 µM
- GI50 [50]: 0.499 µM
- GI50 [51]: 1.86 µM
- GI50 [52]: 0.375 µM
- GI50 [53]: 0.58 µM
- GI50 [54]: 0.413 µM
- GI50 [55]: 0.356 µM
- GI50 [56]: 0.584 µM
- GI50 [57]: 0.416 µM
- GI50 [58]: 2.05 µM
- GI50 [59]: 0.406 µM
